Test results reported in ChEMBL document CHEMBL2203281, “Microwave assisted synthesis and anti-influenza virus activity of 1-adamantyl substituted N-(1-thia-4-azaspiro[4.5]decan-4-yl)carboxamide derivatives” (Bioorg Med Chem, 2012).

What was measured:
Influenza B virus [1] = test: Antiviral activity against Influenza B virus (B/HK/5/72) infected in MDCK cells assessed as virus-induced cytopathic effect after 3 days by microscopic analysis; assay type: functional, cell-based; settings: B/Hong Kong/05/1972, MDCK, 72 h
How it was run: (§1)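 Multicycle CPE reduction assay in 96-well MDCK cells. Cells got serial compound dilutions together with influenza virus at multiplicity of infection 0.0004 PFU per cell, then 72 h at 35 °C. CPE was read by microscopic scoring and then by MTS cell viability.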

Influenza A virus [2] = test: Antiviral activity against Influenza A virus (A/X-31(H3N2)) infected in MDCK cells assessed as virus-induced cytopathic effect after 3 days by microscopic analysis; assay type: functional, organism-based; settings: 72 h; how it was run: as §1
Influenza B virus [3] = test: Antiviral activity against Influenza B virus (B/HK/5/72) infected in MDCK cells assessed as virus-induced cytopathic effect after 3 days by MTS assay; assay type: functional, cell-based; settings: B/Hong Kong/05/1972, MDCK, 72 h; how it was run: as §1
Influenza A virus [4] = test: Antiviral activity against Influenza A virus (A/PR/8/34(H1N1)) infected in MDCK cells assessed as virus-induced cytopathic effect after 3 days by microscopic analysis; assay type: functional, organism-based, A/Puerto Rico/8/1934(H1N1); how it was run: as §1
Influenza A virus [5] = test: Antiviral activity against Influenza A virus (A/X-31(H3N2)) infected in MDCK cells assessed as virus-induced cytopathic effect after 3 days by MTS assay; assay type: functional, organism-based; how it was run: as §1
[6] = Cytotoxicity against dog MDCK cells assessed as cell morphology alterations by microscopic analysis; assay type: cell-based, Canis lupus familiaris
How it was run: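 MDCK cells were exposed to serial compound dilutions and kept 72 h at 35 °C alongside the antiviral plates. MCC is the lowest concentration causing a microscopically detectable change in cell morphology.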

Influenza A virus [7] = test: Antiviral activity against Influenza A virus (A/PR/8/34(H1N1)) infected in MDCK cells assessed as virus-induced cytopathic effect after 3 days by MTS assay; assay type: functional, organism-based, A/Puerto Rico/8/1934(H1N1); how it was run: as §1
[8] = Cytotoxicity against dog MDCK cells assessed as cell viability by MTS assay; assay type: cell-based, Canis lupus familiaris
Hemagglutinin = Hemagglutinin (Influenza A virus (strain A/X-31 H3N2), UniProt P03438); test: Inhibition of hemagglutininin in Influenza A virus (A/X-31(H3N2)) infected in chicken red blood cells assessed as inhibition of hemolysis preincubated for 1 hr prior to addition of red blood cells measured at pH 5.0 by spectrophotometric analysis; assay type: cell-based
How it was run: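 Influenza A/X-31 (H3N2) stock was preincubated with serial compound dilutions for 1 h at 37 °C. Chicken RBC were added for 10 min at 37 °C, then pelleted and resuspended in buffer holding the same compound level. pH was lowered to 5.0 for 25 min at 37 °C, then neutralised. Intact RBC were spun out and supernatant OD540 read. IC50 came from dose-response.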

[9] = Selectivity index, ratio of cytotoxic concentration for dog MDCK cells to EC50 for Influenza A virus (A/X-31(H3N2)); assay type: toxicity, cell-based; settings: read-out: Ratio EC50
[10] = Influenza A virus, A/Puerto Rico/8/1934(H1N1), MDCK, 72 h

Hemagglutinin, sequence (P03438 whole entry): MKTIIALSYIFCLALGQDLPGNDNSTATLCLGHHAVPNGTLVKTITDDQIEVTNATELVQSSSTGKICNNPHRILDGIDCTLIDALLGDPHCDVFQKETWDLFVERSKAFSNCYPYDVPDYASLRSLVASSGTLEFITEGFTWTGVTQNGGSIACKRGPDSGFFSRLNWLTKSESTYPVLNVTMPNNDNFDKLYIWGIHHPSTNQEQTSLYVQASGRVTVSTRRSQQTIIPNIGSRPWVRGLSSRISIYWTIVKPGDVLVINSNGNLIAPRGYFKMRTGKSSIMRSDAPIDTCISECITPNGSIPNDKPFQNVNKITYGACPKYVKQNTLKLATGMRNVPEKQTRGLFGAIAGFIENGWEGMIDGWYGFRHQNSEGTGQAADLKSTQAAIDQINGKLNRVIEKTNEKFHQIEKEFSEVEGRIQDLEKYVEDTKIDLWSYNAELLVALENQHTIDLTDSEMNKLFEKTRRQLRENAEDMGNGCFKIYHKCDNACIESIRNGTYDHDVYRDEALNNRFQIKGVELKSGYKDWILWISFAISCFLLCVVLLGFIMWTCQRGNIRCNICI

SMILES	EC50 (Influenza B virus [1]) [µM]	EC50 (Influenza A virus [2]) [µM]	EC50 (Influenza B virus [3]) [µM]	EC50 (Influenza A virus [4]; [10]) [µM]	EC50 (Influenza A virus [5]; Influenza A virus, MDCK, 72 h) [µM]	MCC [6] [µM]	EC50 (Influenza A virus [7]; [10]) [µM]	CC50 [8] [µM]	IC50 (Hemagglutinin) [µM]	selectivity ratio [9]	EC50 (Influenza A virus [4]; mdck) [µM]	EC50 (Influenza A virus [5]; mdck) [µM]	EC50 (Influenza A virus [7]; mdck) [µM]
CC1SC2(CCCCC2)N(NC(=O)C23CC4CC(CC(C4)C2)C3)C1=O (stereo not drawn)	> 100	> 100	> 100	> 100	> 100	> 100	> 100	> 100					
CC1CCC2(CC1)SCC(=O)N2NC(=O)C12CC3CC(CC(C3)C1)C2 (stereo not drawn)	> 100	> 100	> 100	> 100	> 100	> 100	> 100	> 100					
CC1CCC2(CC1)SC(C)C(=O)N2NC(=O)C12CC3CC(CC(C3)C1)C2 (stereo not drawn)	> 100	1.6	> 100	> 100	1.4	> 100	> 100	> 100	3.7	> 67			
CCC1CCC2(CC1)SCC(=O)N2NC(=O)C12CC3CC(CC(C3)C1)C2 (stereo not drawn)	> 100	> 100	> 100	> 100	21	> 100	> 100	> 100					
CCC1CCC2(CC1)SC(C)C(=O)N2NC(=O)C12CC3CC(CC(C3)C1)C2 (stereo not drawn)	> 100	51	> 100	> 100	1.7	> 100	> 100	> 100					
CCCC1CCC2(CC1)SCC(=O)N2NC(=O)C12CC3CC(CC(C3)C1)C2 (stereo not drawn)	> 100	> 100	> 100	> 100	44	> 100	> 100	> 100					
CCCC1CCC2(CC1)SC(C)C(=O)N2NC(=O)C12CC3CC(CC(C3)C1)C2 (stereo not drawn)	> 100	29	> 100	> 100	23	> 100	> 100	> 100					
CC(C)(C)C1CCC2(CC1)SCC(=O)N2NC(=O)C12CC3CC(CC(C3)C1)C2 (stereo not drawn)	> 100	> 100	> 100	> 100	34	> 20	53	> 100					
CC1SC2(CCC(C(C)(C)C)CC2)N(NC(=O)C23CC4CC(CC(C4)C2)C3)C1=O (stereo not drawn)	> 100	> 100	> 100	> 100	> 100	> 100	> 100	> 100					
O=C1CSC2(CCC(c3ccccc3)CC2)N1NC(=O)C12CC3CC(CC(C3)C1)C2 (stereo not drawn)	> 100	> 100	> 100	> 100	> 100	> 20	> 100	> 100					
CC1SC2(CCC(c3ccccc3)CC2)N(NC(=O)C23CC4CC(CC(C4)C2)C3)C1=O (stereo not drawn)	> 100	> 100	> 100	> 100	> 100	20	> 100	42					
Cc1nc2sccn2c1C(=O)NN1C(=O)C(C)SC12CCC(C)CC2 (stereo not drawn)	> 100	6.8	> 100	> 100	9	> 100	> 100	> 100					
NC12CC3CC(CC(C3)C1)C2 [AMANTADINE]	> 500	224	> 500	58	208	> 500	75	> 500					
NC(=O)c1ncn([C@@H]2O[C@H](CO)[C@@H](O)[C@H]2O)n1 [RIBAVIRIN]	0.094		0.14			> 20		> 100			8.9	8.5	8.4
CC(N)C12CC3CC(CC(C3)C1)C2 (stereo not drawn) [RIMANTADINE]	> 500	45	> 500	2.7	40		2.5	218					
CC(=O)N[C@H]1[C@H]([C@H](O)[C@H](O)CO)OC(C(=O)O)=C[C@@H]1NC(=N)N [ZANAMIVIR]	0.072	12	0.063	0.44	53	> 100	0.48	> 100					
